The target in assay [1] is T1, IgG receptor FcRn large subunit p51 (Homo sapiens, UniProt P55899). The experiment in a line: Inhibition of human IgG binding to soluble human FcRn by ELISA. In short, it runs like this: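 Biotinylated soluble human FcRn immobilized on neutravidin plates, incubated with hIgG (3 nM, constant) and peptide at varying concentrations for 2 h at 37 °C. After washing, bound hIgG detected with peroxidase-conjugated hIgG-specific Fab fragments.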

The target of assay [2] is T1, IgG receptor FcRn large subunit p51. Description: Binding affinity to human FcRn at pH 6 by surface plasmon resonance assay. In short, it runs like this:
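Soluble human FcRn coupled to the dextran surface of a CM5 chip; peptide dilutions flowed over the chip. The equilibrium response at each dilution was plotted against concentration and fitted to a steady-state affinity model to give Kd.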
Background: Surface plasmon resonance follows binding to a sensor surface in real time, without labels.

In ChEMBL document CHEMBL1150419, “Structure-activity relationships of a peptide inhibitor of the human FcRn:human IgG interaction” (Bioorg Med Chem, 2008) one finds IC50 and Kd data, which are given here for 19 compounds.

Molecules are shown by their SMILES.

In general, IC50 refers to the concentration needed to halve the response being measured. A high value points to lower potency. For orientation: Kd means the free concentration of one partner at which half of the binding sites on the other are occupied at equilibrium, for simple one-to-one binding.

T1 sequence (P55899 whole entry, the tested form may be a part): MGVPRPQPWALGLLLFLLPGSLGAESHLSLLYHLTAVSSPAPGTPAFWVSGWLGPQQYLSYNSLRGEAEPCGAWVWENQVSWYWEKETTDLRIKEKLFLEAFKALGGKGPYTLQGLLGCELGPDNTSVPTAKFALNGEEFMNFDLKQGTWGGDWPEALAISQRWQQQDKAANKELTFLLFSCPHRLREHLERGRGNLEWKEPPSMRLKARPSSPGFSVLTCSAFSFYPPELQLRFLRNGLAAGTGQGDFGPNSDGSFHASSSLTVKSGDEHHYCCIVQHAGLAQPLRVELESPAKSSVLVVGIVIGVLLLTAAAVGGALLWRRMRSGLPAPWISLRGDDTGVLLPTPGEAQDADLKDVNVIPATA

In the case of `CC(C)C[C@@H](C(=O)N[C@@H](Cc1ccc(O)cc1)C(=O)N1CCC[C@H]1C(=O)N[C@@H](CS)C(=O)O)N(C)C(=O)CN(C)C(=O)CNC(=O)[C@H](CCc1ccccc1)NC(=O)[C@H](Cc1cnc[nH]1)NC(=O)CNC(=O)[C@@H](NC(=O)[C@@H](NC(=O)[C@H](Cc1ccccc1)NC(=O)[C@H](CCCNC(=N)N)NC(=O)[C@@H](N)CCC(N)=O)C(C)(C)S)[C@@H](C)O`, the concentration for half-maximal inhibition (IC50) in assay [1] turned out to be 16 µM. The compound further showed an equilibrium dissociation constant (Kd) in assay [2] of 230 µM.

As for `CC(C)C[C@H](NC(=O)CNC(=O)CNC(=O)[C@H](Cc1ccc(C(C)(C)C)cc1)NC(=O)[C@H](Cc1cnc[nH]1)NC(=O)CNC(=O)[C@@H](NC(=O)[C@@H](NC(=O)[C@H](Cc1ccccc1)NC(=O)[C@H](CCCNC(=N)N)NC(=O)[C@@H](N)CCC(N)=O)C(C)(C)S)[C@@H](C)O)C(=O)N[C@@H](Cc1ccc(O)cc1)C(=O)N1CCC[C@H]1C(=O)N[C@@H](CS)C(=O)O`, in assay [1], the concentration for half-maximal inhibition (IC50) was > 125 µM. In assay [2], this compound registered a Kd of 230 µM.

On to `CC(C)C[C@H](NC(=O)CNC(=O)CNC(=O)[C@@H]1Cc2ccccc2CN1C(=O)[C@H](Cc1cnc[nH]1)NC(=O)CNC(=O)[C@@H](NC(=O)[C@@H](NC(=O)[C@H](Cc1ccccc1)NC(=O)[C@H](CCCNC(=N)N)NC(=O)[C@@H](N)CCC(N)=O)C(C)(C)S)[C@@H](C)O)C(=O)N[C@@H](Cc1ccc(O)cc1)C(=O)N1CCC[C@H]1C(=O)N[C@@H](CS)C(=O)N[C@@H](CC(N)=O)C(=O)NCC(=O)N1CCC[C@H]1C(=O)O`, for which, in assay [1], the concentration for half-maximal inhibition (IC50) was > 125 µM. Besides, the Kd in assay [2] is > 250 µM.

As for `CC(C)C[C@H](NC(=O)CNC(=O)CNC(=O)[C@H](Cc1ccccc1)NC(=O)[C@H](Cc1cnc[nH]1)NC(=O)CNC(=O)[C@@H](NC(=O)[C@@H](NC(=O)[C@H](Cc1ccccc1)NC(=O)[C@H](CCCNC(=N)N)NC(=O)[C@@H](N)CCC(N)=O)C(C)(C)S)[C@@H](C)O)C(=O)N[C@@H](Cc1ccc(O)cc1[N+](=O)[O-])C(=O)N1CCC[C@H]1C(=O)N[C@@H](CS)C(=O)N[C@@H](CC(N)=O)C(=O)NCC(=O)N1CCC[C@H]1C(=O)O`, the IC50 in assay [1] is > 125 µM. The equilibrium dissociation constant (Kd) in assay [2] worked out at 290 µM.

The compound `CC(C)C[C@H](NC(=O)CNC(=O)CNC(=O)[C@H](Cc1ccccc1)NC(=O)[C@H](Cc1cnc[nH]1)NC(=O)CNC(=O)[C@@H](NC(=O)[C@@H](NC(=O)[C@H](Cc1ccccc1)NC(=O)[C@H](CCCNC(=N)N)NC(=O)[C@@H](N)CCC(N)=O)C(C)(C)S)[C@@H](C)O)C(=O)N[C@@H](Cc1cccnc1)C(=O)N1CCC[C@H]1C(=O)N[C@@H](CS)C(=O)N[C@@H](CC(N)=O)C(=O)NCC(=O)N1CCC[C@H]1C(=O)O` yielded a half-inhibitory concentration (IC50) in assay [1] of 92 µM. The same compound showed a Kd in assay [2] of 34 µM.

As for `CC(C)C[C@H](NC(=O)CNC(=O)CNC(=O)[C@H](Cc1ccc2ccccc2c1)NC(=O)[C@H](Cc1cnc[nH]1)NC(=O)CNC(=O)[C@@H](NC(=O)[C@@H](NC(=O)[C@H](Cc1ccccc1)NC(=O)[C@H](CCCN=C(N)N)NC(=O)[C@@H](N)CCC(N)=O)C(C)(C)S)[C@@H](C)O)C(=O)N[C@@H](Cc1ccc(O)cc1)C(=O)N1CCC[C@H]1C(=O)N[C@@H](CS)C(=O)N[C@@H](CC(N)=O)C(=O)NCC(=O)N1CCC[C@H]1C(=O)O`, in assay [1], the half-inhibitory concentration (IC50) worked out at 90 µM. The compound further showed a Kd in assay [2] of 11 µM.

For the compound `CC(C)C[C@H](NC(=O)C(C)(C)NC(=O)CNC(=O)[C@H](Cc1ccccc1)NC(=O)[C@H](Cc1cnc[nH]1)NC(=O)CNC(=O)[C@@H](NC(=O)[C@@H](NC(=O)[C@H](Cc1ccccc1)NC(=O)[C@H](CCCNC(=N)N)NC(=O)[C@@H](N)CCC(N)=O)C(C)(C)S)[C@@H](C)O)C(=O)N[C@@H](Cc1ccc(O)cc1)C(=O)N1CCC[C@H]1C(=O)N[C@@H](CS)C(=O)N[C@@H](CC(N)=O)C(=O)NCC(=O)N1CCC[C@H]1C(=O)O`, the IC50 in assay [1] is 2.4 µM. In assay [2], the dissociation constant (Kd) came out at 0.48 µM.

In turn, `CC(C)C[C@H](NC(=O)CNC(=O)CNC(=O)[C@H](Cc1cccnc1)NC(=O)[C@H](Cc1cnc[nH]1)NC(=O)CNC(=O)[C@@H](NC(=O)[C@@H](NC(=O)[C@H](Cc1ccccc1)NC(=O)[C@H](CCCN=C(N)N)NC(=O)[C@@H](N)CCC(N)=O)C(C)(C)S)[C@@H](C)O)C(=O)N[C@@H](Cc1ccc(O)cc1)C(=O)N1CCC[C@H]1C(=O)N[C@@H](CS)C(=O)N[C@@H](CC(N)=O)C(=O)NCC(=O)N1CCC[C@H]1C(=O)O` registered an IC50 in assay [1] of 60 µM. The dissociation constant Kd in assay [2] was found to be 19 µM.

`CC(C)C[C@H](NC(=O)CNC(=O)CNC(=O)[C@@H](NC(=O)[C@H](Cc1cnc[nH]1)NC(=O)CNC(=O)[C@@H](NC(=O)[C@@H](NC(=O)[C@H](Cc1ccccc1)NC(=O)[C@H](CCCN=C(N)N)NC(=O)[C@@H](N)CCC(N)=O)C(C)(C)S)[C@@H](C)O)C(c1ccccc1)c1ccccc1)C(=O)N[C@@H](Cc1ccc(O)cc1)C(=O)N1CCC[C@H]1C(=O)N[C@@H](CS)C(=O)O` came in with an IC50 in assay [1] of 32 µM. This compound gave a Kd in assay [2] of 230 µM.

In assay [1], `CC(C)C[C@H](NC(=O)[C@@H](CCCN=C(N)N)NC(=O)CNC(=O)[C@H](Cc1ccccc1)NC(=O)[C@H](Cc1cnc[nH]1)NC(=O)CNC(=O)[C@@H](NC(=O)[C@@H](NC(=O)[C@H](Cc1ccccc1)NC(=O)[C@H](CCCN=C(N)N)NC(=O)[C@@H](N)CCC(N)=O)C(C)(C)S)[C@@H](C)O)C(=O)N[C@@H](Cc1ccc(O)cc1)C(=O)N1CCC[C@H]1C(=O)N[C@@H](CS)C(=O)N[C@@H](CC(N)=O)C(=O)NCC(=O)N1CCC[C@H]1C(=O)O` showed an IC50 of 8.1 µM. Further, the Kd in assay [2] worked out at 0.83 µM.

For the compound `COc1ccc(C[C@H](NC(=O)[C@H](Cc2cnc[nH]2)NC(=O)CNC(=O)[C@@H](NC(=O)[C@@H](NC(=O)[C@H](Cc2ccccc2)NC(=O)[C@H](CCCN=C(N)N)NC(=O)[C@@H](N)CCC(N)=O)C(C)(C)S)[C@@H](C)O)C(=O)NCC(=O)NCC(=O)N[C@@H](CC(C)C)C(=O)N[C@@H](Cc2ccc(O)cc2)C(=O)N2CCC[C@H]2C(=O)N[C@@H](CS)C(=O)N[C@@H](CC(N)=O)C(=O)NCC(=O)N2CCC[C@H]2C(=O)O)cc1`, the IC50 in assay [1] came to 100 µM. In addition, binding in assay [2] was put at a Kd of 18 µM.

In assay [1], `Cc1cccc(C[C@H](NC(=O)[C@H](Cc2cnc[nH]2)NC(=O)CNC(=O)[C@@H](NC(=O)[C@@H](NC(=O)[C@H](Cc2ccccc2)NC(=O)[C@H](CCCN=C(N)N)NC(=O)[C@@H](N)CCC(N)=O)C(C)(C)S)[C@@H](C)O)C(=O)NCC(=O)NCC(=O)N[C@@H](CC(C)C)C(=O)N[C@@H](Cc2ccc(O)cc2)C(=O)N2CCC[C@H]2C(=O)N[C@@H](CS)C(=O)N[C@@H](CC(N)=O)C(=O)NCC(=O)N2CCC[C@H]2C(=O)O)c1` came in with a 50% inhibitory concentration (IC50) of 4.1 µM. Also, the Kd in assay [2] worked out at 0.67 µM.

`CC(C)C[C@H](NC(=O)CNC(=O)CNC(=O)[C@H](Cc1cccc(Cl)c1)NC(=O)[C@H](Cc1cnc[nH]1)NC(=O)CNC(=O)[C@@H](NC(=O)[C@@H](NC(=O)[C@H](Cc1ccccc1)NC(=O)[C@H](CCCNC(=N)N)NC(=O)[C@@H](N)CCC(N)=O)C(C)(C)S)[C@@H](C)O)C(=O)N[C@@H](Cc1ccc(O)cc1)C(=O)N1CCC[C@H]1C(=O)N[C@@H](CS)C(=O)O`: the 50% inhibitory concentration (IC50) in assay [1] came to 3.7 µM. The same compound registered a Kd in assay [2] of 230 µM.

The compound `Cc1ccccc1C[C@H](NC(=O)[C@H](Cc1cnc[nH]1)NC(=O)CNC(=O)[C@@H](NC(=O)[C@@H](NC(=O)[C@H](Cc1ccccc1)NC(=O)[C@H](CCCNC(=N)N)NC(=O)[C@@H](N)CCC(N)=O)C(C)(C)S)[C@@H](C)O)C(=O)NCC(=O)NCC(=O)N[C@@H](CC(C)C)C(=O)N[C@@H](Cc1ccc(O)cc1)C(=O)N1CCC[C@H]1C(=O)N[C@@H](CS)C(=O)N[C@@H](CC(N)=O)C(=O)NCC(=O)N1CCC[C@H]1C(=O)O` displayed an IC50 in assay [1] of 1 µM. The same compound gave a Kd in assay [2] of 0.2 µM.

`CC(C)C[C@H](NC(=O)CNC(=O)CNC(=O)[C@H](CCc1ccccc1)NC(=O)[C@H](Cc1cnc[nH]1)NC(=O)CNC(=O)[C@@H](NC(=O)[C@@H](NC(=O)[C@H](Cc1ccccc1)NC(=O)[C@H](CCCNC(=N)N)NC(=O)[C@@H](N)CCC(N)=O)C(C)(C)S)[C@@H](C)O)C(=O)N[C@@H](Cc1ccc(O)cc1)C(=O)N1CCC[C@H]1C(=O)N[C@@H](CS)C(=O)N[C@@H](CC(N)=O)C(=O)NCC(=O)N1CCC[C@H]1C(=O)O` showed an IC50 in assay [1] of 80 µM. Besides, in assay [2], the dissociation constant (Kd) is 7.8 µM.

`CC(C)C[C@H](NC(=O)CNC(=O)CNC(=O)[C@H](Cc1ccccc1)NC(=O)[C@H](Cc1cnc[nH]1)NC(=O)CNC(=O)[C@@H](NC(=O)[C@H](CS)NC(=O)[C@H](Cc1ccccc1)NC(=O)[C@H](CCCNC(=N)N)NC(=O)[C@@H](N)CCC(N)=O)[C@@H](C)O)C(=O)N[C@@H](Cc1ccccc1)C(=O)N1CCC[C@H]1C(=O)N[C@@H](CS)C(=O)N[C@@H](CC(N)=O)C(=O)NCC(=O)N1CCC[C@H]1C(=O)O`: the 50% inhibitory concentration (IC50) in assay [1] is > 125 µM. Also, in assay [2], the Kd stood at 230 µM.

For the compound `CC(C)C[C@H](NC(=O)CNC(=O)CNC(=O)[C@@H](NC(=O)[C@H](Cc1cnc[nH]1)NC(=O)CNC(=O)[C@@H](NC(=O)[C@@H](NC(=O)[C@H](Cc1ccccc1)NC(=O)[C@H](CCCN=C(N)N)NC(=O)[C@@H](N)CCC(N)=O)C(C)(C)S)[C@@H](C)O)c1ccccc1)C(=O)N[C@@H](Cc1ccc(O)cc1)C(=O)N1CCC[C@H]1C(=O)N[C@@H](CS)C(=O)N[C@@H](CC(N)=O)C(=O)NCC(=O)N1CCC[C@H]1C(=O)O`, the half-inhibitory concentration (IC50) in assay [1] is > 125 µM. Also, the dissociation constant Kd in assay [2] was > 250 µM.

`CC(C)C[C@H](NC(=O)CNC(=O)CNC(=O)[C@H](Cc1ccccc1)NC(=O)[C@H](Cc1cnc[nH]1)NC(=O)CNC(=O)[C@@H](NC(=O)[C@@H](NC(=O)[C@H](Cc1ccccc1)NC(=O)[C@H](CCCNC(=N)N)NC(=O)[C@@H](N)CCC(N)=O)C(C)(C)S)[C@@H](C)O)C(=O)N[C@@H](Cc1c(F)c(F)c(F)c(F)c1F)C(=O)N1CCC[C@H]1C(=O)N[C@@H](CS)C(=O)N[C@@H](CC(N)=O)C(=O)NCC(=O)N1CCC[C@H]1C(=O)O`: in assay [1], the 50% inhibitory concentration (IC50) was > 125 µM. Also, the Kd in assay [2] was found to be 72 µM.

As for `CC(C)C[C@H](NC(=O)CNC(=O)[C@@H](Cc1ccccc1)NC(=O)[C@H](Cc1ccccc1)NC(=O)[C@H](Cc1cnc[nH]1)NC(=O)CNC(=O)[C@@H](NC(=O)[C@@H](NC(=O)[C@H](Cc1ccccc1)NC(=O)[C@H](CCCNC(=N)N)NC(=O)[C@@H](N)CCC(N)=O)C(C)(C)S)[C@@H](C)O)C(=O)N[C@@H](Cc1ccc(O)cc1)C(=O)N1CCC[C@H]1C(=O)N[C@@H](CS)C(=O)N[C@@H](CC(N)=O)C(=O)NCC(=O)N1CCC[C@H]1C(=O)O`, the IC50 in assay [1] is 2.8 µM. The equilibrium dissociation constant (Kd) in assay [2] is 0.51 µM.
